In ChEMBL document CHEMBL4229550, “An antimycobacterial pleuromutilin analogue effective against dormant bacilli” (Bioorg Med Chem, 2018):
In brackets after ≈: the same amount, converted by molar mass. Activity calls are given as the source filed them. No cut-off for these calls is given here.

Tests used:
Staphylococcus aureus [1] = experiment: Antibacterial activity against Staphylococcus aureus incubated for 24 hrs under aerobic condition by MABA; format: functional; conditions: read-out: MIC100
How it was run: (§1)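 Resazurin was then added from a 0.08% stock for 1 h. MIC100 was the lowest concentration where the dye stayed blue (pink means growth). Absorbance was also read at 570 and 600 nm.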

[2] = system: Mycobacterium tuberculosis; experiment: Antibacterial activity against replicating Mycobacterium tuberculosis H37Rv incubated for 15 days under aerobic condition by MABA; format: functional; conditions: 360 h, read-out: MIC100
How it was run: (§2)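 Mtb H37Rv grown in 7H9/OADC at 37 °C with shaking to OD600 0.5. The 0.5-OD culture is exposed aerobically to serial dilutions for 15 days at 37 °C. Resazurin (0.02% stock) is then added for 4 h at 37 °C with shaking.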

Vero = experiment: Cytotoxicity against African green monkey Vero cells assessed as reduction in cell viability after 72 hrs by MTT assay; format: cell-based; conditions: Chlorocebus sabaeus
How it was run: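 Vero cells were grown in complete EMEM with 10% FBS and exposed for 72 h to 0.78–200 µg/mL. The medium was then swapped for phenol-red-free EMEM and MTT was added. Formazan absorbance was read at 570 nm to give IC50.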

[3] = Selectivity index, ratio of IC50 for African green monkey Vero cells to MIC100 for replicating Mycobacterium tuberculosis H37Rv by MABA; format: toxicity; conditions: read-out: Selectivity Index
How it was run: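 Vero cells are cultured in EMEM with 10% FBS and exposed for 72 h to 0.78–200 µg/mL. Medium is switched to phenol-red-free EMEM, MTT is added, and formazan is read at 570 nm to give IC50. The selectivity index is Vero IC50 divided by the MABA MIC.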

Escherichia coli [4] = experiment: Inhibition of protein translation/transcription in Escherichia coli S30 cell extract at 0.1 ug/ml using circular DNA with pBESTluc after 60 mins by luciferase reporter gene assay; format: functional
How it was run: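 Coupled transcription/translation used E. coli S30 extract, amino acid mix and premix, with the pBESTluc template carrying firefly luciferase under the tac promoter. Compounds were added in DMSO and reactions were started with DNA. Incubation was 60 min at 37 °C, stopped on ice, and luciferase was read after adding assay substrate.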

Escherichia coli [5] = experiment: Inhibition of protein translation/transcription in Escherichia coli S30 cell extract using circular DNA with pBESTluc after 60 mins by luciferase reporter gene assay; format: functional; conditions: 1 h
How it was run: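 E. coli S30 circular-DNA coupled transcription/translation kit with the pBESTluc template (firefly luciferase under the tac promoter). S30 extract, amino acids and premix are combined with compound in DMSO, and the reaction is started with DNA. Incubation is 60 min at 37 °C, stopped on ice, then luciferase luminescence is read.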

[6] = system: Mycobacterium tuberculosis; experiment: Bactericidal activity against replicating Mycobacterium tuberculosis H37Rv incubated for 15 days under aerobic condition by MABA; format: functional; conditions: 360 h; how it was run: as §2
[7] = system: Mycolicibacterium smegmatis; experiment: Antibacterial activity against Mycobacterium smegmatis ATCC 607 incubated for 48 hrs under aerobic condition by MABA; format: functional; conditions: ATCC 607, 48 h, read-out: MIC100
How it was run: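 Mid-log culture at OD 0.5 was incubated with serial dilutions aerobically at 37 °C for 48 h. Resazurin was then added from a 0.08% stock for 1 h. MIC100 was the lowest concentration that stayed blue; absorbance was also read at 570/600 nm.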

[8] = system: Mycolicibacterium smegmatis; experiment: Bactericidal activity against Mycobacterium smegmatis ATCC 607 incubated for 48 hrs under aerobic condition by MABA; format: functional; conditions: ATCC 607, 48 h
Staphylococcus aureus [9] = experiment: Bactericidal activity against Staphylococcus aureus incubated for 24 hrs under aerobic condition by MABA; format: functional
Staphylococcus aureus [10] = experiment: Antibacterial activity against Staphylococcus aureus ATCC 25923 incubated for 24 hrs under aerobic condition by MABA; format: functional; conditions: ATCC 25923, 24 h, read-out: MIC100
How it was run: (§3)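 Mid-log cultures at OD 0.5 were exposed to serial dilutions under aerobic conditions at 37 °C for 24 h. Resazurin was then added from a 0.08% stock for 1 h. MIC100 was the lowest concentration where the dye stayed blue (pink means growth). Absorbance was also read at 570 and 600 nm.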

Staphylococcus aureus [11] = experiment: Bactericidal activity against Staphylococcus aureus ATCC 25923 incubated for 24 hrs under aerobic condition by MABA; format: functional; conditions: ATCC 25923, 24 h
Staphylococcus aureus [12] = experiment: Antibacterial activity against Staphylococcus aureus BAA 2094 incubated for 24 hrs under aerobic condition by MABA; format: functional; conditions: BAA 2094, 24 h, read-out: MIC100; how it was run: as §1
Staphylococcus aureus [13] = experiment: Bactericidal activity against Staphylococcus aureus BAA 2094 incubated for 24 hrs under aerobic condition by MABA; format: functional; conditions: BAA 2094, 24 h
Staphylococcus aureus [14] = experiment: Antibacterial activity against Staphylococcus aureus BAA 1683 incubated for 24 hrs under aerobic condition by MABA; format: functional; conditions: BAA 1683, 24 h, read-out: MIC100; how it was run: as §3
Staphylococcus aureus [15] = experiment: Bactericidal activity against Staphylococcus aureus BAA 1683 incubated for 24 hrs under aerobic condition by MABA; format: functional; conditions: BAA 1683, 24 h
Staphylococcus aureus [16] = experiment: Antibacterial activity against Staphylococcus aureus BAA 44 incubated for 24 hrs under aerobic condition by MABA; format: functional; conditions: BAA 44, 24 h, read-out: MIC100; how it was run: as §3
Staphylococcus aureus [17] = experiment: Bactericidal activity against Staphylococcus aureus BAA 44 incubated for 24 hrs under aerobic condition by MABA; format: functional; conditions: BAA 44, 24 h
Enterococcus faecalis [18] = experiment: Antibacterial activity against Enterococcus faecalis ATCC 349 incubated for 24 hrs under aerobic condition by MABA; format: functional; conditions: ATCC 349, 24 h, read-out: MIC100; how it was run: as §3
Enterococcus faecalis [19] = experiment: Bactericidal activity against Enterococcus faecalis ATCC 349 incubated for 24 hrs under aerobic condition by MABA; format: functional; conditions: ATCC 349, 24 h
Enterococcus faecalis [20] = experiment: Antibacterial activity against Enterococcus faecalis ATCC 19433 incubated for 24 hrs under aerobic condition by MABA; format: functional; conditions: ATCC 19433, 24 h, read-out: MIC100; how it was run: as §3
Enterococcus faecalis [21] = experiment: Bactericidal activity against Enterococcus faecalis ATCC 19433 incubated for 24 hrs under aerobic condition by MABA; format: functional; conditions: ATCC 19433, 24 h
Clostridioides difficile = experiment: Bactericidal activity against Clostridium difficile ATCC 700057 incubated for 24 hrs […] by MABA; format: functional; conditions: ATCC 700057, 24 h
Streptococcus pneumoniae [22] = experiment: Antibacterial activity against Streptococcus pneumoniae ATCC 6301 incubated for 24 hrs under aerobic condition by MABA; format: functional; conditions: ATCC 6301, 24 h, read-out: MIC100; how it was run: as §3
Streptococcus pneumoniae [23] = experiment: Bactericidal activity against Streptococcus pneumoniae ATCC 6301 incubated for 24 hrs under aerobic condition by MABA; format: functional; conditions: ATCC 6301, 24 h
Klebsiella pneumoniae [24] = experiment: Antibacterial activity against Klebsiella pneumoniae ATCC 12019 incubated for 24 hrs under aerobic condition by MABA; format: functional; conditions: ATCC 12019, 24 h, read-out: MIC100; how it was run: as §3
Klebsiella pneumoniae [25] = experiment: Bactericidal activity against Klebsiella pneumoniae ATCC 12019 incubated for 24 hrs under aerobic condition by MABA; format: functional; conditions: ATCC 12019, 24 h
Acinetobacter baumannii [26] = experiment: Antibacterial activity against Acinetobacter baumannii ATCC 19606 incubated for 24 hrs under aerobic condition by MABA; format: functional; conditions: ATCC 19606 = CIP 70.34 = JCM 6841, 24 h, read-out: MIC100; how it was run: as §3
Acinetobacter baumannii [27] = experiment: Bactericidal activity against Acinetobacter baumannii ATCC 19606 incubated for 24 hrs under aerobic condition by MABA; format: functional; conditions: ATCC 19606 = CIP 70.34 = JCM 6841, 24 h
Escherichia coli [28] = experiment: Antibacterial activity against Escherichia coli ATCC 10798 incubated for 24 hrs under aerobic condition by MABA; format: functional; conditions: ATCC 10798, 24 h, read-out: MIC100; how it was run: as §3
Escherichia coli [29] = experiment: Bactericidal activity against Escherichia coli ATCC 10798 incubated for 24 hrs under aerobic condition by MABA; format: functional; conditions: ATCC 10798, 24 h
Streptococcus salivarius [30] = experiment: Antibacterial activity against Streptococcus salivarius […] incubated for 24 hrs under aerobic condition by MABA; format: functional; conditions: read-out: MIC100; how it was run: as §1
Streptococcus salivarius [31] = experiment: Bactericidal activity against Streptococcus salivarius ATCC 6301 incubated for 24 hrs under aerobic condition by MABA; format: functional; conditions: ATCC 6301, 24 h
Bacillus subtilis [32] = experiment: Antibacterial activity against Bacillus subtilis ATCC 6051 incubated for 24 hrs under aerobic condition by MABA; format: functional; conditions: ATCC 6051, 24 h, read-out: MIC100; how it was run: as §3
Bacillus subtilis [33] = experiment: Bactericidal activity against Bacillus subtilis ATCC 6051 incubated for 24 hrs under aerobic condition by MABA; format: functional; conditions: ATCC 6051, 24 h

Compound: CC(=O)NC[C@H]1CN(c2ccc(N3CCOCC3)c(F)c2)C(=O)O1 [LINEZOLID]
- MIC (Staphylococcus aureus [1]): 0.78 µg/mL (≈ 2.31 µM)
- MIC [2]: 0.6 µg/mL (≈ 1.78 µM)
- IC50 (Vero): > 200 µg/mL
- selectivity ratio [3]: > 333
- inhibition (Escherichia coli [4]): Active
- IC50 (Escherichia coli [5]): 0.05 µg/mL (≈ 0.148 µM)
- MBC [6]: 1.61 µg/mL (≈ 4.77 µM)
- MIC [7]: 0.2 µg/mL (≈ 0.593 µM)
- MBC [8]: 0.8 µg/mL (≈ 2.37 µM)
- MBC (Staphylococcus aureus [9]): 1.56 µg/mL (≈ 4.62 µM)
- MIC (Staphylococcus aureus [10]): > 25 µg/mL
- MBC (Staphylococcus aureus [11]): > 25 µg/mL
- MIC (Staphylococcus aureus [12]): > 25 µg/mL
- MBC (Staphylococcus aureus [13]): > 25 µg/mL
- MIC (Staphylococcus aureus [14]): 12.5 µg/mL (≈ 37.1 µM)
- MBC (Staphylococcus aureus [15]): 25 µg/mL (≈ 74.1 µM)
- MIC (Staphylococcus aureus [16]): > 25 µg/mL
- MBC (Staphylococcus aureus [17]): > 25 µg/mL
- MIC (Enterococcus faecalis [18]): > 25 µg/mL
- MBC (Enterococcus faecalis [19]): > 25 µg/mL
- MIC (Enterococcus faecalis [20]): 12.5 µg/mL (≈ 37.1 µM)
- MBC (Enterococcus faecalis [21]): 25 µg/mL (≈ 74.1 µM)
- MBC (Clostridioides difficile): 3.13 µg/mL (≈ 9.28 µM)
- MIC (Streptococcus pneumoniae [22]): 25 µg/mL (≈ 74.1 µM)
- MBC (Streptococcus pneumoniae [23]): > 25 µg/mL
- MIC (Klebsiella pneumoniae [24]): 25 µg/mL (≈ 74.1 µM)
- MBC (Klebsiella pneumoniae [25]): > 25 µg/mL
- MIC (Acinetobacter baumannii [26]): > 25 µg/mL
- MBC (Acinetobacter baumannii [27]): > 25 µg/mL
- MIC (Escherichia coli [28]): 25 µg/mL (≈ 74.1 µM)
- MBC (Escherichia coli [29]): > 25 µg/mL
- MIC (Streptococcus salivarius [30]): 3.13 µg/mL (≈ 9.28 µM)
- MBC (Streptococcus salivarius [31]): > 25 µg/mL
- MIC (Bacillus subtilis [32]): 3.13 µg/mL (≈ 9.28 µM)
- MBC (Bacillus subtilis [33]): 6.25 µg/mL (≈ 18.5 µM)
